A selection: hits, their analogues and other compounds. The true share with any hit is near 1.8%.
GSTO1 inh: blocks human GSTO1 in RBBP9 counter-screen | P78417 | recombinant GSTO1, activity-based probe fluorescence polarization | inhibition, % at 5.96 µM | hit rate 1.1% among 300,000;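 active means inhibition above the campaign mean inhibition plus 3 SD, cut at about 35% in these data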;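 further: 0% = GSTO1-1 with DMSO and 100% = wells lacking GSTO1-1 enzyme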
Target sequence (P78417 whole entry, looked up): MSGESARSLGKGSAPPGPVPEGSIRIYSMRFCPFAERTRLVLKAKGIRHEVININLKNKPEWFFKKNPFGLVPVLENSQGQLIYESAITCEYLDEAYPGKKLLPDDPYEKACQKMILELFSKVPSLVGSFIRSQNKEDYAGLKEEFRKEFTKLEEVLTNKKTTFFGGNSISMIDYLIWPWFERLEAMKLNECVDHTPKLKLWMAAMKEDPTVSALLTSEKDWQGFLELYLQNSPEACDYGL
PAD4 FP inh: PAD4 (human) enzyme inhibition; Q9UM07; hit rate 0.41% among 330,000; inhibition, % at 6.36 µM; recombinant PAD4, RCA probe fluorescence polarization;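 active means percent inhibition above a cutoff equal to the mean of all tested compounds plus 3 SD, cut at about 15% in these data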;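 further: 0% = PAD4 with RCA probe and DMSO and 100% = probe without PAD4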
Apaf1 inhib: human Apaf-1 inhibition | O14727 | reconstituted apoptosome caspase-3 activity, DEVD-Rh110 fluorescence | inhibition, % at 20 µM | hit rate 0.71% among 330,000; active means inhibition of at least 40% at 20 µM;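 further: plate controls were DMSO wells for no effect and DEVD-CHO caspase inhibitor wells for full effect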
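Material: reconstituted apoptosome with Apaf-1, cytochrome c, caspase-9, procaspase-3, dATP. Technique: Rh110 fluorescence intensity. Buffer or medium: pH 7.5 Hepes buffer with CHAPS, BSA, DTT. Times: 30 min plus 50 min, RT.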
TDP2 absorb: TDP2 (human) inhibition, absorbance primary screen; O95551; hit rate 0.34% among 370,000; inhibition, % at 12.8 µM; recombinant TDP2, T5PNP hydrolysis, p-nitrophenol absorbance 415 nm;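 active means inhibition above the mean of all tested compounds plus 3 SD, set per campaign, cut at about 25% in these data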;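 further: 0% = DMSO with enzyme and 100% = buffer with substrate but no TDP2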
Target sequence (O95551 whole entry, looked up): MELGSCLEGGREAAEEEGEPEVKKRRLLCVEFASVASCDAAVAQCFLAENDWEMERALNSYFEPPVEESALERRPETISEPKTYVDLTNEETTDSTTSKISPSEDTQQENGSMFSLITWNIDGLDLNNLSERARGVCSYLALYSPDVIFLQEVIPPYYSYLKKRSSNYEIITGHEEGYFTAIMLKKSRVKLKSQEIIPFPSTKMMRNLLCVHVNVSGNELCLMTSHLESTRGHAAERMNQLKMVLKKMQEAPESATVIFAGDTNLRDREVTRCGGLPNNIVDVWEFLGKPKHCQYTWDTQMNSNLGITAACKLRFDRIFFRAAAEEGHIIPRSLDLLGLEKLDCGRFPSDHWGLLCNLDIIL
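Assay system: recombinant human TDP2 / Reagent: T5PNP substrate at 5 mM, a TopII-DNA adduct mimic / Measured by: epi absorbance from released p-nitrophenol / Evaluation: % inhibition relative to enzyme-containing and enzyme-free wells / Control set: enzyme-free and DMSO wells / Replicates: each compound tested once, singlicate / Schedule: enzyme reaction with compound for 2 h at 37 °C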
Fh CTSL1 inh: cathepsin L1 inhibition, PFM18AAP counter-screen | recombinant F. hepatica cathepsin L1, Z-Leu-Arg-MCA fluorescence | inhibition, % at 5.96 µM | hit rate 0.49% among 300,000 | AID 1906;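 active means inhibition above the mean of all tested compounds plus 3 SD, set per screening campaign, cut at about 17% in these data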;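 further: 0% = plate median of test compound wells and 100% = 1 µM Z-Phe-Ala-diazomethylketone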
* = called active by the depositor; . = not tested or not shown.

SMILES	GSTO1 inh	PAD4 FP inh	Apaf1 inhib	TDP2 absorb	Fh CTSL1 inh
Cc1nnc2sc(SCC(=O)N3CCC(C)CC3)nn2c1=O	12	1	9	5	47*
CC1=NN(c2ccccc2)C(=O)/C1=C/c1ccc(-c2ccc(C)c(C(=O)O)c2)o1	23	-15	68*	4	7
O=S1(=O)c2ccc(N3CCSCC3)cc2Oc2ccccc2CN1Cc1cn(Cc2cccc(C(F)(F)F)c2)nn1	.	.	.	-2	.
COc1ccc(OC)c2sc(N(CCCN(C)C)C(=O)CCS(=O)(=O)c3ccccc3)nc12	9	1	16	1	37*
O=CN1CCN(C(=O)c2ccc(-c3nc4ccccc4s3)s2)CC1	3	0	3	-1	26*
CCOC(=O)[C@@]12CCCC3=C1N(CCC3)C(=O)[C@H]2CC(=O)NCC12CC3CC(CC(C3)C1)C2	.	.	.	5	.
COc1ccc(CNC(=S)Nc2ccc(S(N)(=O)=O)cc2)cc1	10	3	4	43*	-2
CN(C)[C@@H]1CCN(c2ccc3c(c2)OCCCN(C2CC2)S3(=O)=O)C1	.	.	.	4	.
Cc1ccccc1C(=O)N(C)Cc1ccccc1	1	-2	-1	-2	17*
COc1ccc2cc3cc(C(=O)Nc4ccc(F)cc4)sc3nc2c1	.	.	.	0	.
CN(C)c1ccc(-c2nn3c(-c4ccco4)nnc3s2)cc1	.	.	.	4	.
COc1ccc(-c2coc3c(CN4CCCCC4)c(O)c(CN4CCCCC4)c(O)c3c2=O)cc1	12	-9	42*	.	-1
COC(=O)N/N=C/c1ccc(-c2ccc(C)c(Cl)c2)o1	4	4	11	-4	0
Cc1ccc(CC2CC(=O)N(C(Cc3ccccc3)C(=O)O)C2=O)cc1 (stereo not given)	36*	-6	13	0	-3
Cc1ccccc1N=Nc1c(N)[nH]n(-c2ccccc2)c1=O	.	.	.	4	.
O=[N+]([O-])c1c(NCCCO)cc(Sc2nc3ccccc3s2)c2nonc12	31	-6	98*	.	8
Cc1oc2c(CN(C)C)c(O)ccc2c(=O)c1-c1cscn1	2	-4	-19	38*	0
S=c1[nH]nc(-c2n[nH]c3c2CCC3)n1N=Cc1c[nH]c2ccccc12	.	.	.	-3	.
COC(=O)[C@]12C[C@H](CC(=O)NCCCN3CCCC3=O)C(=O)N(Cc3ccccc3)C1=C[C@H](COCc1ccccc1)O[C@@H]2C	.	.	.	-4	.
O=C(Nc1cccc2ccccc12)c1ccc([N+](=O)[O-])s1	32	3	7	8	3
COC(=O)[C@]12C[C@H](CC(=O)N3CCN(C(=O)C4CC4)CC3)C(=O)N(Cc3cccc4ccccc34)C1=C[C@H](C(C)(C)C)O[C@@H]2C	.	.	.	1	.
O=C(CS(=O)(=O)c1ccccc1)N1CCc2ccccc21	-1	0	3	-6	0
CCC(C)N(C(=O)COC(=O)c1cc([N+](=O)[O-])ccc1N1CCOCC1)C1CCS(=O)(=O)C1 (stereo not given)	-2	3	78*	5	2
COc1ccc(OC)c(S(=O)(=O)N(CCc2ccc(OC)c(OC)c2)Cc2cccs2)c1	.	.	.	4	.
NC(=S)N/N=C1/CCSc2ccc3ccccc3c21	3	-5	20	-10	25*
SMILES	GSTO1 inh	PAD4 FP inh	Apaf1 inhib	TDP2 absorb	Fh CTSL1 inh
CCC(C)Sc1cccc(-c2nc3ccc(C)cn3c2NC2CCCCC2)c1 (stereo not given)	0	-7	28	-7	3
Cc1ccc(NC(=O)c2sc(Cl)nc2C)c(C)c1	4	-1	-12	1	-1
O=C(Nc1nc(-c2ccccn2)cs1)c1ccc(Cl)s1	44*	-1	4	8	1
CCC1CCc2sc(C(=O)NCC(c3ccc(OC)cc3)N3CCCC3)cc2C1 (stereo not given)	-2	-5	46*	1	5
CC1=NN(c2ccccc2)C(=O)C1=Cc1ccccc1	.	.	.	73*	.
O=C(NC1CCCC1)[C@@H]1CCCN1C(=O)[C@@H](NC(=O)N1CCOCC1)C1CCCCC1	.	.	.	0	.
Nc1[nH]c(C(=O)c2ccccc2)c(-c2ccccn2)c1C(=O)c1c[nH]c2ccc(Br)cc12	.	.	.	7	.
COc1ccccc1N1CCN(C(=O)c2cc3ccccc3[nH]2)CC1	4	-9	14	-1	18*
Cc1sc2ncnc(N(C)Cc3cccs3)c2c1C	-4	-3	8	-14	6
C#CCOCCOCCOCCNc1nc(N2CCN(C(=O)[C@H](CCCCN)n3cc(CCCC)nn3)CC2)nc(N2CCN(C(=O)[C@H](Cc3ccc(O)cc3)n3cc(CCO)nn3)CC2)n1	11	0	20	.	7
COc1ccc(S[C@]2(C(=O)N3CCN(c4ncccn4)CC3)CC(=O)N(P(=O)(OC)OC)[C@@H]2c2ccc(OC)cc2)cc1	.	.	.	9	.
CC(=O)n1cc(N(C(=O)CCl)c2ccc([N+](=O)[O-])cc2)c2ccccc21	75*	19*	-14	18	3
CCN1CCN(c2ccc(S(=O)(=O)N3CCOCC3)cc2NC(=O)c2ccccc2SC)CC1	-11	0	-4	0	-2
Cc1ccc(SCc2[nH]nc3c2C(c2ccc(C)o2)C(C#N)=C(N)O3)cc1 (stereo not given)	37*	13	24	7	-1
COCCCNc1nc2c(-c3ccc(C)cc3)nnn2c2ccccc12	0	3	10	-10	-2
COc1ccc(N(C(=O)CCl)C(C(=O)NC2CCCCC2)c2cccnc2)cc1 (stereo not given)	98*	2	-2	4	8
COc1ccc(S(=O)(=O)Nc2ccccc2)cc1	13	-4	-5	15	3
N#CCC(N)=C(C#N)C#N	79*	-13	12	6	3
CCCCNC(=O)C[C@H]1C[C@@]2(C(=O)OC)C(=C[C@H](C(C)(C)C)O[C@@H]2C)N(CCc2ccc(OC)c(OC)c2)C1=O	.	.	.	-11	.
CC(=O)N1CCN(C(=O)c2ccc(CNC(=O)c3cccc(Br)c3)cc2)CC1	.	.	.	10	.
Cc1ccc(-n2nc(C)c3c2OC(N)=C(C#N)C3c2ccco2)cc1 (stereo not given)	36*	-12	8	7	-2
CC(=O)Nc1cc2nc3ccccc3oc-2cc1=O	.	.	.	1	.
Cc1cc(N2CCC(C)CC2)nc2ccccc12	.	.	.	5	.
Cc1ccc(Cc2c(C)c(C#N)c3[nH]c4ccccc4n3c2=O)cc1	-103	-1	6	-1	-5
Nc1ccn([C@@H]2O[C@H](C(=O)N3CCN(CCO)CC3)[C@@H](O)[C@H]2O)c(=O)n1	.	.	.	-1	.
O=[N+]([O-])c1cc(O)c2ncccc2c1	37*	-18	32	-5	11
COc1cccc(NC(=O)c2cc(C(=O)Nc3cccc(OC)c3)n(C)n2)c1	-6	10	41*	4	2
